Source: PubChem
SR-BI DiI inh = mouse SR-BI HDL lipid transfer inhibition | 320,000 tested, 0.96% active | Q61009 | inhibition, % at 12.5 µM | AID 488896 | ldlA[mSR-BI] CHO cells, DiI-HDL uptake fluorescence, 3 h;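 active = mean replicate inhibition of at least 70% and a set share of replicates each scoring 70 or more; inconclusive = meets just one of the two criteria; inactive = fails both criteria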;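 also: 0% = median of neutral control wells and 100% = median of positive control wells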
GAA850 FXN act = frataxin GAA850 promoter activation; HEK293 lucGAA850 FXN promoter luciferase reporter, 24 h; percent of 10 µM SAHA response; activation, % at 6 µM; 360,000 tested, 0.56% active; AID 540364;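 active = activation above the average of all compounds screened plus 3 SD, cutoff fixed separately per campaign, cut at about 7.5% in these data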;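 also: 0% = DMSO wells and 100% = 10 µM SAHA wells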
JMJD2C inh = human JMJD2C demethylase inhibition; Q9H3R0; GST-JMJD2C(1-420) H3K9me3 demethylation, DELFIA europium; inhibition, % at 2.35 µM; 330,000 tested, 0.069% active; AID 2099;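 active = more than half of a compound's replicate wells show inhibition beyond 50%, single wells judged on their own value; inconclusive = some, but no more than half, of replicates pass 50% inhibition; inactive = no replicate passes 50% inhibition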;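 also: signal counts dimethyl H3K9 product captured on neutravidin plate; 0% = median of DMSO wells and 100% = 0.3 times that DMSO median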
Target sequence (Q9H3R0 1-420 limits assumed): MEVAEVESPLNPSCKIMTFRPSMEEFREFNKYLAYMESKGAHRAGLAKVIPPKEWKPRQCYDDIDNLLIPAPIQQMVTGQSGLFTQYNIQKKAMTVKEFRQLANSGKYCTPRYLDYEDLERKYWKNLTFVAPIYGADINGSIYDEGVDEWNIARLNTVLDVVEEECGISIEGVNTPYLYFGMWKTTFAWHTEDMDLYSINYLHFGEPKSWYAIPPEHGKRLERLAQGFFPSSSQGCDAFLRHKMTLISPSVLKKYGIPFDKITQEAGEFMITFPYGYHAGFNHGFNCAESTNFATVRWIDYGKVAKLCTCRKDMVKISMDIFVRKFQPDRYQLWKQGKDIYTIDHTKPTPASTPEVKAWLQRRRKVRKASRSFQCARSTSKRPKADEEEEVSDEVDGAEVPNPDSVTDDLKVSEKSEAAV
AHR act = activates the human aryl hydrocarbon receptor | activation, % at 5 µM | P35869 | 320,000 tested, 2.5% active | AHR-responsive luciferase reporter cells, luminescence; in the data active = activation above about 47%;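 also: 0% = vehicle wells and 100% = reference agonist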
SR-BI DiI-HDL act = activators of SR-BI mediated HDL lipid uptake | CHO ldlA[mSR-BI] cells, DiI-HDL uptake fluorescence, 3 h; 100 = double the neutral-control signal | activation, % at 12.5 µM | 320,000 tested, 0.096% active;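 active = mean replicate activation of at least 60% and every replicate at or above 60%; inconclusive = mean or all-replicate condition met, but not both; inactive = mean below 60% and not all replicates reaching 60%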;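 also: 0% = median plate neutral-control signal and 100% = twice that signal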
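Material: SR-BI-overexpressing, LDLR-lacking CHO cells | Dosing: Single compound concentration, delivered by pin transfer | Probe or stimulus: Labelled HDL, 10 µg/mL | Signal: Bottom-read cell fluorescence after medium removal, ex 550/em 595 nm | Schedule: 3 h, 37 °C | Evaluation: HDL uptake via cellular fluorescence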
DiI quench = quenches DiI-HDL fluorescence, an SR-BI assay artifact; shares compounds with SR-BI DiI inh; cell-free DiI-HDL fluorescence quenching, 30 min; AC50, µM (series often up to 35 µM), for the others: top-dose activity change, negative = quenching; 470 tested, 20% active;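 active = quenching, a falling signal, with AC50 below a set limit tied to the top valid dose, actives reach about 32 µM in these data; inconclusive = no clear call, values can overlap the other calls; inactive = rising signal, and the rest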
Numbers without * were called inactive. An excerpt weighted towards active compounds, which were near 3.7% of everything screened.

Results for CCOc1ccc2c(c1)-c1c(ssc1=S)C(C)(C)N2C(=O)c1ccco1 ?
SR-BI DiI inh: 73.5*; GAA850 FXN act: -3.0; JMJD2C inh: 4.1; AHR act: 19.4; SR-BI DiI-HDL act: -73.5; DiI quench: 30.7µM*

What do the screens show for `COc1ccccc1NC(=O)Nc1nnc(CC(=O)Nc2cccc(C)c2)s1`?
GAA850 FXN act: 1.4; JMJD2C inh: 54.8; AHR act: 22.9

Results for N#Cc1c(C(F)(F)F)cc(-c2ccccc2Cl)[nH]c1=O ?
SR-BI DiI inh: -5.8; GAA850 FXN act: 0.0; JMJD2C inh: -1.4; AHR act: 1.7; SR-BI DiI-HDL act: 5.8

What do the screens show for `CS(=O)(=O)N1CCc2cc(-c3csc(NC(=O)Cc4ccccc4)n3)ccc21`?
SR-BI DiI inh: inconclusive; GAA850 FXN act: -2.8; JMJD2C inh: 10.7; AHR act: -3.5; SR-BI DiI-HDL act: -74.8; DiI quench: -1.7%

What do the screens show for `CCOCCCn1c(=S)[nH]c2cc(C(=O)NCc3ccc(F)cc3)ccc2c1=O`?
SR-BI DiI inh: 2.9; GAA850 FXN act: 0.7; JMJD2C inh: 12.2; AHR act: 3.4; SR-BI DiI-HDL act: -2.9

How did COCCSc1ccccc1C(=O)Nc1ccc2c(c1)OCO2 do in these assays?
SR-BI DiI inh: 0.1; GAA850 FXN act: 0.1; JMJD2C inh: 43.9; AHR act: 19.3; SR-BI DiI-HDL act: -0.1

What do the screens show for `O=C(N/N=C/c1ccc2c(c1)OCO2)c1ccc2c(c1)OCCO2`?
SR-BI DiI inh: 2.1; GAA850 FXN act: 1.3; JMJD2C inh: 8.7; AHR act: 46.8; SR-BI DiI-HDL act: -2.1

What do the screens show for `CCc1cc2c(=O)c(-c3ccc4c(c3)OCCO4)coc2cc1OS(C)(=O)=O`?
SR-BI DiI inh: 74.6*; GAA850 FXN act: 4.1; JMJD2C inh: -0.7; AHR act: 5.1; SR-BI DiI-HDL act: -74.6; DiI quench: -0.6%

How did CNS(=O)(=O)c1cc(Br)ccc1S(=O)c1ccccc1C(=O)O (stereo not given) do in these assays?
SR-BI DiI inh: -15.2; GAA850 FXN act: -0.2; JMJD2C inh: 0.6; AHR act: -0.7; SR-BI DiI-HDL act: 15.2

How did O=C(Nc1cccc(Cl)c1)Nc1sccc1-c1nc2ccccc2s1 do in these assays?
SR-BI DiI inh: 105.5*; GAA850 FXN act: 1.4; JMJD2C inh: -20.8; AHR act: 48.7*; SR-BI DiI-HDL act: -105.5; DiI quench: 10.8%

What do the screens show for `COCCNC(=O)c1c(N)n(/N=C/c2ccc(F)cc2)c2nc3ccccc3nc12`?
GAA850 FXN act: -1.4; JMJD2C inh: -5.3; AHR act: 6.2

What do the screens show for `CC(C)[C@H](NC(=O)N1CC(=O)Nc2ccccc21)C(=O)N[C@@H](Cc1ccccc1)C(=O)O`?
SR-BI DiI inh: -36.0; GAA850 FXN act: -1.7; AHR act: 2.6; SR-BI DiI-HDL act: 36.0

How did CC(C)N(C)c1ncnc2c1ncn2[C@H]1CN(Cc2ccc(Cl)cc2)C[C@@H](CO)O1 do in these assays?
GAA850 FXN act: 0.9

Results for COc1ccc(-n2sc3c(c2=S)-c2cc(OC)ccc2NC3(C)C)cc1 ?
SR-BI DiI inh: 108.4*; GAA850 FXN act: 1.8; JMJD2C inh: -3.8; AHR act: 65.8*; SR-BI DiI-HDL act: -108.4; DiI quench: 2.53µM*

How did COc1ccc(N(CC(=O)NC2CCCC2)C(=O)Cn2nnc(-c3ccc(OC)c(OC)c3)n2)cc1 do in these assays?
SR-BI DiI inh: 80.0*; GAA850 FXN act: -0.8; JMJD2C inh: 5.0; AHR act: 0.8; SR-BI DiI-HDL act: -80.0; DiI quench: -3.9%

What do the screens show for `Cc1cc(C)cc(N(CC(=O)NC2CCCC2)C(=O)CCC(=O)Nc2cc(C)ccn2)c1`?
SR-BI DiI inh: -9.3; GAA850 FXN act: -1.0; JMJD2C inh: 10.8; AHR act: 2.2; SR-BI DiI-HDL act: 9.3

What do the screens show for `COc1ccccc1C(=O)Nc1cccc(NC(=O)c2ccccc2OC)n1`?
SR-BI DiI inh: 31.9; GAA850 FXN act: 0.1; JMJD2C inh: 10.6; AHR act: 39.7; SR-BI DiI-HDL act: -31.9

What do the screens show for `O=C(N/C(=C\c1cccnc1)c1nc2ccccc2[nH]1)c1cccc(Br)c1`?
SR-BI DiI inh: -5.1; GAA850 FXN act: -2.5; JMJD2C inh: 9.0; AHR act: 17.4; SR-BI DiI-HDL act: 5.1

What do the screens show for `CC1(C)CCC(=NNC(N)=S)CC1`?
SR-BI DiI inh: 60.5; GAA850 FXN act: -0.5; SR-BI DiI-HDL act: -60.5

What do the screens show for `Cc1ccc(C)c(NC(=O)COC(=O)c2nc(Cl)ccc2Cl)c1`?
SR-BI DiI inh: -5.7; GAA850 FXN act: -0.9; JMJD2C inh: -0.6; AHR act: 11.1; SR-BI DiI-HDL act: 5.7

How did CC(=O)N1CCN(C(=O)c2cccc(S(=O)(=O)N3CCOCC3)c2)CC1 do in these assays?
SR-BI DiI inh: -13.6; GAA850 FXN act: -4.0; SR-BI DiI-HDL act: 13.6

How did CNc1cnn(-c2ccc(C)cc2)c(=O)c1Sc1ccc(C)cc1 do in these assays?
SR-BI DiI inh: 70.0*; GAA850 FXN act: 3.2; JMJD2C inh: 1.9; AHR act: 3.6; SR-BI DiI-HDL act: -70.0; DiI quench: 1.1%

How did O=C1NCCOC(=O)[C@H](Cc2ccc(F)cc2)C/C=C\C[C@@H]1CC(=O)N(CCO)Cc1ccccc1 do in these assays?
SR-BI DiI inh: -8.8; GAA850 FXN act: -1.9; JMJD2C inh: 4.1; AHR act: 1.4; SR-BI DiI-HDL act: 8.9; DiI quench: -3.4%

How did CCOC(=O)c1c(NC(=S)Nc2ccc(Cl)cc2)sc(C)c1C do in these assays?
SR-BI DiI inh: 4.3; GAA850 FXN act: -0.8; JMJD2C inh: -11.2; SR-BI DiI-HDL act: -4.3

What do the screens show for `COc1ccccc1N1CCN(C2CCN(C(=O)c3cccc(F)c3)CC2)CC1`?
SR-BI DiI inh: -16.5; GAA850 FXN act: 3.8; JMJD2C inh: 2.6; AHR act: -0.8; SR-BI DiI-HDL act: 16.5

What do the screens show for `Cc1ccc(S(=O)(=O)N(C)c2ccc(OCC(=O)Nc3nc4ccccc4s3)cc2)cc1`?
SR-BI DiI inh: 59.2; GAA850 FXN act: 0.0; JMJD2C inh: -3.0; AHR act: 20.9; SR-BI DiI-HDL act: -59.2

How did CC(=O)c1c(C)[nH]c(C(=O)OCc2nc3ccsc3c(=O)[nH]2)c1C do in these assays?
SR-BI DiI inh: 71.1*; GAA850 FXN act: 0.9; JMJD2C inh: 0.6; AHR act: 25.8; SR-BI DiI-HDL act: -71.1; DiI quench: -6.0%

Results for Cc1cc(C(=O)COc2ccc([N+](=O)[O-])cc2)c(C)n1C1CC1 ?
GAA850 FXN act: 4.8; JMJD2C inh: -8.0; AHR act: -3.4
